Screening results as filed in PubChem BioAssay.
KDM4C inh – inhibitors of GASC-1 (KDM4C) histone demethylase, primary screen, biochemical, single concentration HTS; GST-KDM4C 2-372, H3K9me3 peptide, LANCE TR-FRET; inhibition, % at 12.5 µM; hit rate 0.15% among 96,000; AID 720574, 2013;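 active means mean replicate inhibition above about 25%, with at least 55% of replicates also reaching it, limit read from the data, passing the limit was not always enough; inconclusive means only one of those two conditions met; inactive means neither condition met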
Target sequence (Q9H3R0 2-372 limits assumed): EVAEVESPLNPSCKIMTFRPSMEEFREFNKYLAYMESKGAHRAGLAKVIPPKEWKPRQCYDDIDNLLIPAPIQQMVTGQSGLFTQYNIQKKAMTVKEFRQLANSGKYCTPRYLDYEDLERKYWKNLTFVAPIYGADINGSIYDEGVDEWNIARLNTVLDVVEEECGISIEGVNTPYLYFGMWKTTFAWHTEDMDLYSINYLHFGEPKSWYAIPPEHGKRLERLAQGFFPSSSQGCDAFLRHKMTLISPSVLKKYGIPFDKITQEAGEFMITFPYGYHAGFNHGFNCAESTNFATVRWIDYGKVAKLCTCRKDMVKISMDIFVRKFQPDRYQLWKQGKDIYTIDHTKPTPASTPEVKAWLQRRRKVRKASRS
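Material: N-terminal GST-fused human GASC-1 (KDM4C) fragment, residues 2-372. Input: 10 nM enzyme. Incubation: enzyme reaction 30 min, then detection 60 min, both room temperature. Doses: one test concentration per compound. Read-out basis: inhibition from TR-FRET ratio decrease. Detection: LANCE TR-FRET, excitation 340 nm, emissions 618 and 671 nm.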
IDH1 R132H inh – inhibitors of IDH1 R132H reductase, primary screen, biochemical, plate reader, single point | Isocitrate dehydrogenase [NADP] cytoplasmic (Homo sapiens), O75874 | diaphorase/resazurin fluorescence, 60 min | inhibition, % at 10 µM | hit rate 0.18% among 70,000 | AID 624101, 2012; in the data active means inhibition above about 34%; inconclusive means no clear call, values can overlap the other calls; inactive means below about 11%;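 further: 0% = DMSO and 100% = no enzyme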
T cruzi growth-1 – T. cruzi intracellular proliferation inhibitors, primary screen, cell-based, beta-gal Tulahuen parasites, NIH3T3 host, luminescence; T. cruzi beta-gal in NIH3T3, GalScreen luminescence, 90 h; inhibition, % at 8.34 µM; hit rate 5.9% among 77,000;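 active means mean inhibition above about 93%, with at least 55% of replicates each passing it, limit read from the data, passing the limit was not always enough; inconclusive means only one of those two conditions holds; inactive means neither condition holds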
T cruzi growth-2 – T. cruzi intracellular proliferation inhibitors, confirmation, cell-based, NIH3T3 host, beta-gal parasite, luminescence, cherry-pick | shares compounds with T cruzi growth-1 | T. cruzi beta-gal in NIH3T3, GalScreen luminescence, 90 h | inhibition, % at 8.35 µM | hit rate 72% among 5,600 | AID 651739, 2012;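 active means mean replicate inhibition above about 95% and at least 55% of replicates individually reaching it, limit read from the data; inconclusive means only one of the two criteria is met; inactive means neither criterion is met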
T cruzi growth-3 – inhibitors of intracellular T. cruzi replication, confirmation, NIH3T3 host cells, beta-gal parasites, cherry-pick, set 2; T. cruzi beta-gal in NIH3T3, GalScreen luminescence, 90 h; inhibition, % at 2.09 µM; hit rate 21% among 5,600; shares compounds with T cruzi growth-1; AID 651740, 2012;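 active means mean inhibition above about 95%, with at least 55% of replicates also reaching it, limit read from the data; inconclusive means meets just one of the two conditions; inactive means meets neither condition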;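 further: plate controls were neutral control median for no effect and positive control median for full effect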
NIH3T3 tox – cytotoxicity in mouse NIH/3T3 fibroblasts, confirmation, cytotoxicity control for T. cruzi proliferation inhibitor project, cell-based, cherry-pick, single point; shares compounds with T cruzi growth-1; AID 651742, 2012; hit rate 14% among 5,600; NIH/3T3 viability, CellTiter-Glo ATP luminescence, 90 h; cytotoxicity (signal decrease), % at 8.35 µM;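 active means mean signal decrease across replicates above about 35% based on untreated-well scatter, with enough replicates individually passing, limit read from the data; inconclusive means no rule stated though some were filed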;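 further: 0% = median of neutral control wells and 100% = median of positive control wells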
3T3 cytotox 2 – NIH/3T3 fibroblast cytotoxicity, confirmation, cytotoxicity control, cell-based, cherry-pick, single point, set 2; inhibition, % at 24.9 µM; shares compounds with T cruzi growth-1; hit rate 56% among 5,600; AID 651744, 2012; NIH/3T3 viability, CellTiter-Glo ATP luminescence, 90 h;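 active means mean loss of cell viability signal at or above a set limit, and enough replicates individually reaching it; inconclusive means meets only the mean limit or only the replicate share; inactive means meets neither condition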;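 further: 0% = median of neutral control wells and 100% = median of positive control wells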
Numbers without * were called inactive; ? = inconclusive; / = no result shown. The entries come from a sample that favours hits as a whole.

SMILES	KDM4C inh	IDH1 R132H inh	T cruzi growth-1	T cruzi growth-2	T cruzi growth-3	NIH3T3 tox	3T3 cytotox 2
CO[C@@H]1CN(C)C(=O)c2cc(NC(=O)C3CC3)ccc2OC[C@@H](C)N(C(=O)CN2CCOCC2)C[C@@H]1C	0	0	35	/	/	/	/
C[C@@H]1CN([C@@H](C)CO)S(=O)(=O)c2ccc(C3=CCCCC3)cc2O[C@@H]1CN(C)Cc1ccncc1	-1	/	102*	99*	92	?	78*
COc1ccc(NC(=O)N(C)C[C@@H]2OCCCC[C@@H](C)Oc3ccc(NC(=O)Nc4ccc5c(c4)OCO5)cc3C(=O)N([C@H](C)CO)C[C@H]2C)cc1	-2	-1	76	/	/	/	/
COc1ccccc1-c1cnc2c(c1)C(=O)N([C@H](C)CO)C[C@H](C)[C@@H](CN(C)C)O2	3	-1	/	/	/	/	/
C[C@@H]1CN([C@@H](C)CO)C(=O)c2cccc(NC(=O)c3ccncc3)c2O[C@@H]1CN(C)Cc1ccc(C(=O)Nc2ccccc2N)cc1	1	/	?	89	48	21	67*
COc1ccc(CN(C)C[C@H]2OCCCC[C@@H](C)Oc3ccc(NC(=O)Nc4ccc(OC)cc4)cc3C(=O)N([C@H](C)CO)C[C@@H]2C)cc1	/	1	38	/	/	/	/
CCCN1[C@@H]2c3ccc(-c4cccc(F)c4)c(=O)n3C[C@@H]2[C@@H](CO)[C@@H]1C(=O)N[C@H](C)c1ccccc1	8	/	-10	/	/	/	/
Cc1ccc(S(=O)(=O)Nc2cccc3c2O[C@H](CN(C)Cc2ccccc2)[C@H](C)CN([C@H](C)CO)C3=O)cc1	1	/	26	/	/	/	/
C[C@@H]1CCCCO[C@H](CN(C)C(=O)Nc2ccc(C(F)(F)F)cc2)[C@H](C)CN([C@@H](C)CO)C(=O)c2cc(NC(=O)CCC(F)(F)F)ccc2O1	-1	/	101	/	/	/	/
C[C@H](CO)N1C[C@H](C)[C@H](CN(C)S(=O)(=O)c2cn(C)cn2)Oc2cc(C#Cc3ccc(F)cc3)ccc2S1(=O)=O	-3	-1	117	/	/	/	/
C[C@@H]1CN([C@@H](C)CO)C(=O)c2cc(NC(=O)c3ccccc3)ccc2O[C@@H](C)CCCCO[C@@H]1CN(C)C(=O)Nc1ccc(C(F)(F)F)cc1	0	/	?	104*	101*	34	80*
CC(C)(O)C#Cc1ccc([C@H]2[C@@H](CO)N3CCCCN(C(=O)c4ccc(F)cc4)C[C@H]23)cc1	-1	/	112*	48	13	-13	-7
C[C@@H]1CN([C@@H](C)CO)C(=O)c2cc(NC(=O)Nc3ccc(C(F)(F)F)cc3)ccc2O[C@H]1CN(C)S(=O)(=O)c1cccs1	0	-1	?	80	48	?	57*
Cn1cnc(S(=O)(=O)N2C[C@@H](O)COC[C@H]3O[C@H](CC(=O)NC4CCC4)CC[C@@H]32)c1	-4	/	/	/	/	/	/
CC(C)CC#Cc1ccc2c(c1)O[C@@H](CN(C)Cc1ccncc1)[C@H](C)CN([C@H](C)CO)S2(=O)=O	4	5	129*	93	105*	61*	104*
C[C@H](CO)N1C[C@H](C)[C@H](CN(C)C(=O)[C@H](Cc2ccccc2)N(C)C)OCc2ccccc2-c2c(n(C)c3ccccc23)C1=O	0	0	?	88	35	16	?
C[C@H](CO)N1C[C@H](C)[C@H](CN(C)C(=O)Nc2ccc3c(c2)OCO3)OCCCC[C@H](C)Oc2ccc(NS(=O)(=O)c3ccc(Cl)cc3)cc2C1=O	0	/	97*	113*	57	-23	-26
C[C@@H]1CCCCO[C@H](CN(C)Cc2ccccc2)[C@@H](C)CN([C@@H](C)CO)C(=O)c2cc(NS(=O)(=O)c3ccccc3)ccc2O1	2	-1	-68	/	/	/	/
COc1ccc(CN(C)C[C@H]2OCCCC[C@@H](C)Oc3ccc(NS(=O)(=O)c4ccc(Cl)cc4)cc3C(=O)N([C@H](C)CO)C[C@@H]2C)cc1	6	/	44	/	/	/	/
CC(C)CC#Cc1ccc2c(c1)O[C@@H](CN(C)S(=O)(=O)c1cccc(F)c1)[C@H](C)CN([C@@H](C)CO)S2(=O)=O	5	0	110*	?	115*	34	68*
CCCC#Cc1ccc2c(c1)O[C@@H](CN(C)Cc1ccccn1)[C@@H](C)CN([C@H](C)CO)S2(=O)=O	2	0	?	96*	50	?	-21
COCC(=O)N1[C@H](C(=O)NCc2ccccc2F)[C@@H](CO)[C@@H]2Cn3c(cccc3=O)[C@@H]21	-1	/	20	/	/	/	/
N#C[C@H]1[C@H](c2ccc(-c3cncnc3)cc2)[C@@H](CO)N1C(=O)C1CCC1	1	/	86	/	/	/	/
COCC(=O)Nc1ccc2c(c1)OC[C@@H](C)N(C(=O)c1ccccc1F)C[C@H](C)[C@H](OC)CN(C)C2=O	-1	0	-3	/	/	/	/
Cc1ccc(-c2ccc3c(c2)O[C@H](CN(C)C(=O)Nc2ccc(F)cc2)[C@H](C)CN([C@@H](C)CO)S3(=O)=O)cc1	7	0	119*	97*	86	-7	21
Cc1noc(C)c1NC(=O)N(C)C[C@H]1Oc2ccc(NC(=O)c3ccncc3)cc2CC(=O)N([C@@H](C)CO)C[C@H]1C	-2	2	9	/	/	/	/
C[C@@H]1CN([C@H](C)CO)C(=O)c2cccc(NS(=O)(=O)c3ccc(Cl)cc3)c2O[C@H]1CN(C)Cc1ccc(Cl)c(Cl)c1	-3	/	90	/	/	/	/
C[C@H]1CN([C@@H](C)CO)S(=O)(=O)c2ccc(Br)cc2O[C@H]1CN(C)Cc1ccc(F)cc1	-1	/	77	/	/	/	/
CCCN1[C@@H]2Cn3c(ccc(-c4cccc(F)c4)c3=O)[C@H]1[C@@H](C(=O)NCC)[C@@H]2CO	2	/	67	/	/	/	/
COc1cccc(C#Cc2ccc3c(c2)O[C@H](CN(C)S(=O)(=O)c2ccccc2F)[C@@H](C)CN([C@@H](C)CO)S3(=O)=O)c1	-4	1	118*	111*	116*	38*	27*
